Experimental data published in ChEMBL document CHEMBL4715736, “Identification of anticancer agents based on the thieno[2,3-b]pyridine and 1H-pyrazole molecular scaffolds” (2016).

Assays:
Type in all cases: functional
ACHN = test: Growth inhibition of human ACHN cells assessed as cell growth at 0.01 uM incubated for 48 hrs by sulforhodamine B assay relative to control; conditions: read-out: Activity
A498 [1] = test: Growth inhibition of human A498 cells assessed as cell growth at 1 uM incubated for 48 hrs by sulforhodamine B assay relative to control; conditions: read-out: Activity
Summary of the method: (§1)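 NCI Developmental Therapeutics Program NCI60 panel. Compounds that were active in the 10 µM one-dose screen went on to dose–response testing. Growth at each concentration is expressed relative to untreated control (100%). GI50 (concentration giving 50% of maximal inhibition of proliferation) and TGI (concentration giving total growth inhibition) were derived from the curves.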

A498 [2] = test: Growth inhibition of human A498 cells incubated for 48 hrs by sulforhodamine B assay; summary of the method: as §1
T47D = test: Growth inhibition of human T47D cells assessed as cell growth at 0.1 uM incubated for 48 hrs by sulforhodamine B assay relative to control; conditions: read-out: Activity
LOX IMVI = test: Growth inhibition of human LOX IMVI cells assessed as cell growth at 0.1 uM incubated for 48 hrs by sulforhodamine B assay relative to control; conditions: read-out: Activity
SNB-75 = test: Growth inhibition of human SNB-75 cells assessed as cell growth at 1 uM incubated for 48 hrs by sulforhodamine B assay relative to control; conditions: read-out: Activity
HOP-92 = test: Growth inhibition of human HOP-92 cells assessed as cell growth at 0.1 uM incubated for 48 hrs by sulforhodamine B assay relative to control; conditions: read-out: Activity
SF-295 [3] = test: Growth inhibition of human SF-295 cells assessed as cell growth at 0.1 uM incubated for 48 hrs by sulforhodamine B assay relative to control; conditions: read-out: Activity
CCRF-CEM [4] = test: Growth inhibition of human CCRF-CEM cells assessed as cell growth at 100 uM incubated for 48 hrs by sulforhodamine B assay relative to control; conditions: read-out: Activity; summary of the method: as §1
786-0 = test: Growth inhibition of human 786-0 cells incubated for 48 hrs by sulforhodamine B assay; summary of the method: as §1
SF-295 [5] = test: Growth inhibition of human SF-295 cells incubated for 48 hrs by sulforhodamine B assay
Summary of the method: (§2)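 NCI DTP 60-line human tumour panel. Dose-response curves were run only for ligands active in the initial 10 µM screen. GI50 (concentration giving 50% of maximal inhibition of proliferation) and TGI (concentration giving total growth inhibition) were derived from these curves.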

DU-145 = test: Growth inhibition of human DU-145 cells assessed as cell growth at 1 uM incubated for 48 hrs by sulforhodamine B assay relative to control; conditions: read-out: Activity; summary of the method: as §1
SNB-19 [6] = test: Growth inhibition of human SNB-19 cells incubated for 48 hrs by sulforhodamine B assay; summary of the method: as §2
SK-OV-3 = test: Growth inhibition of human SK-OV-3 cells assessed as cell growth at 1 uM incubated for 48 hrs by sulforhodamine B assay relative to control; conditions: read-out: Activity
IGROV-1 = test: Growth inhibition of human IGROV-1 cells assessed as cell growth at 1 uM incubated for 48 hrs by sulforhodamine B assay relative to control; conditions: read-out: Activity
OVCAR-8 = test: Growth inhibition of human OVCAR-8 cells assessed as cell growth at 0.1 uM incubated for 48 hrs by sulforhodamine B assay relative to control; conditions: read-out: Activity
OVCAR-3 [7] = test: Growth inhibition of human OVCAR-3 cells incubated for 48 hrs by sulforhodamine B assay; summary of the method: as §2
SF-539 [8] = test: Growth inhibition of human SF-539 cells assessed as cell growth at 0.1 uM incubated for 48 hrs by sulforhodamine B assay relative to control; conditions: read-out: Activity
SK-MEL-5 = test: Growth inhibition of human SK-MEL-5 cells assessed as cell growth at 100 uM incubated for 48 hrs by sulforhodamine B assay relative to control; conditions: read-out: Activity
M14 = test: Growth inhibition of human M14 cells assessed as cell growth at 0.1 uM incubated for 48 hrs by sulforhodamine B assay relative to control; conditions: read-out: Activity
UACC-257 [9] = test: Growth inhibition of human UACC-257 cells assessed as cell growth at 0.01 uM incubated for 48 hrs by sulforhodamine B assay relative to control; conditions: read-out: Activity
OVCAR-3 [10] = test: Growth inhibition of human OVCAR-3 cells assessed as cell growth at 1 uM incubated for 48 hrs by sulforhodamine B assay relative to control; conditions: read-out: Activity
A498 [11] = test: Growth inhibition of human A498 cells assessed as cell growth at 0.01 uM incubated for 48 hrs by sulforhodamine B assay relative to control; conditions: read-out: Activity; summary of the method: as §1
HT-29 = test: Growth inhibition of human HT-29 cells assessed as cell growth at 0.1 uM incubated for 48 hrs by sulforhodamine B assay relative to control; conditions: read-out: Activity
NCI-H460 = test: Growth inhibition of human NCI-H460 cells assessed as cell growth at 100 uM incubated for 48 hrs by sulforhodamine B assay relative to control; conditions: read-out: Activity
UACC-257 [12] = test: Growth inhibition of human UACC-257 cells assessed as cell growth at 1 uM incubated for 48 hrs by sulforhodamine B assay relative to control; conditions: read-out: Activity
OVCAR-4 = test: Growth inhibition of human OVCAR-4 cells assessed as cell growth at 1 uM incubated for 48 hrs by sulforhodamine B assay relative to control; conditions: read-out: Activity
COLO 205 [13] = test: Growth inhibition of human COLO 205 cells assessed as cell growth at 100 uM incubated for 48 hrs by sulforhodamine B assay relative to control; conditions: read-out: Activity; summary of the method: as §1
NCI-H322M = test: Growth inhibition of human NCI-H322M cells assessed as cell growth at 0.01 uM incubated for 48 hrs by sulforhodamine B assay relative to control; conditions: read-out: Activity
COLO 205 [14] = test: Growth inhibition of human COLO 205 cells assessed as cell growth at 1 uM incubated for 48 hrs by sulforhodamine B assay relative to control; conditions: read-out: Activity; summary of the method: as §1
UO-31 = test: Growth inhibition of human UO-31 cells assessed as cell growth at 100 uM incubated for 48 hrs by sulforhodamine B assay relative to control; conditions: read-out: Activity
A549 = test: Growth inhibition of human A549/ATCC cells incubated for 48 hrs by sulforhodamine B assay; summary of the method: as §1
Hs-578T = test: Growth inhibition of human Hs-578T cells assessed as cell growth at 0.01 uM incubated for 48 hrs by sulforhodamine B assay relative to control; conditions: read-out: Activity
CCRF-CEM [15] = test: Growth inhibition of human CCRF-CEM cells assessed as cell growth at 1 uM incubated for 48 hrs by sulforhodamine B assay relative to control; conditions: read-out: Activity; summary of the method: as §1
SF-539 [16] = test: Growth inhibition of human SF-539 cells assessed as cell growth at 0.01 uM incubated for 48 hrs by sulforhodamine B assay relative to control; conditions: read-out: Activity
SNB-19 [17] = test: Growth inhibition of human SNB-19 cells assessed as cell growth at 0.1 uM incubated for 48 hrs by sulforhodamine B assay relative to control; conditions: read-out: Activity
MDA-MB-231 = test: Growth inhibition of human MDA-MB-231 cells assessed as cell growth at 1 uM incubated for 48 hrs by sulforhodamine B assay relative to control; conditions: read-out: Activity
[18] = read-out: LC50 (the source's name)

Cc1cc(C)c(NC(=O)c2sc3nc4c(cc3c2N)CN(Cc2ccccc2)CC4)c(C)c1
growth at 0.01 µM (ACHN): 97% | growth at 1 µM (A498 [1]): 58% | GI50 (A498 [2]): 1.31 µM | TGI (A498 [2]): 7.71 µM | CC50 (A498 [2]; [18]): > 100 µM | growth at 0.1 µM (T47D): 93% | growth at 0.1 µM (LOX IMVI): 105% | growth at 1 µM (SNB-75): 79% | growth at 0.1 µM (HOP-92): 70% | growth at 0.1 µM (SF-295 [3]): 92% | growth at 100 µM (CCRF-CEM [4]): -3% | GI50 (786-0): 3.48 µM | TGI (786-0): > 100 µM | CC50 (786-0; [18]): > 100 µM | GI50 (SF-295 [5]): 1.89 µM | LC50 (concentration killing 50% of cells) (SF-295 [5]): > 100 µM | TGI (SF-295 [5]): 64.7 µM | growth at 1 µM (DU-145): 95% | GI50 (SNB-19 [6]): 7.21 µM | LC50 (SNB-19 [6]): > 100 µM | TGI (SNB-19 [6]): > 100 µM | growth at 1 µM (SK-OV-3): 88% | growth at 1 µM (IGROV-1): 85% | growth at 0.1 µM (OVCAR-8): 97% | GI50 (OVCAR-3 [7]): 2.32 µM | TGI (OVCAR-3 [7]): 12.6 µM | CC50 (OVCAR-3 [7]; [18]): > 100 µM | growth at 0.1 µM (SF-539 [8]): 96% | growth at 100 µM (SK-MEL-5): -49% | growth at 0.1 µM (M14): 94% | growth at 0.01 µM (UACC-257 [9]): 94% | growth at 1 µM (OVCAR-3 [10]): 76% | growth at 0.01 µM (A498 [11]): 87% | growth at 0.1 µM (HT-29): 100% | growth at 100 µM (NCI-H460): -25% | growth at 1 µM (UACC-257 [12]): 80% | growth at 1 µM (OVCAR-4): 77% | growth at 100 µM (COLO 205 [13]): -60% | growth at 0.01 µM (NCI-H322M): 96% | growth at 1 µM (COLO 205 [14]): 95% | growth at 100 µM (UO-31): -1% | GI50 (A549): 4.11 µM | TGI (A549): > 100 µM | CC50 (A549; [18]): > 100 µM | growth at 0.01 µM (Hs-578T): 84% | growth at 1 µM (CCRF-CEM [15]): 88% | growth at 0.01 µM (SF-539 [16]): 91% | growth at 0.1 µM (SNB-19 [17]): 96% | growth at 1 µM (MDA-MB-231): 89%
